Data taken from ChEMBL document CHEMBL1152480, “Synthesis of novel carbazole based macrocyclic amides as potential antimicrobial agents” (2009).
Values after ≈ are worked out from the molar mass of the structure shown.

Legend:
Proteus mirabilis = assay: Antibacterial activity against Proteus mirabilis after 24 hrs by well diffusion assay; format: functional
Summary of the method: (§1)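 Bacteria kept on nutrient agar (beef extract, yeast extract, peptone, NaCl; pH 7.2) at room temperature (28 ± 2 °C). Compounds tested by well diffusion against DMSO control, tetracycline reference. MIC taken as lowest concentration giving prominent inhibition of bacterial growth after 24 h at 37 °C.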

[1] = test system: Salmonella enterica subsp. enterica; assay: Antibacterial activity against Salmonella typhi after 24 hrs by well diffusion assay; format: functional, Salmonella enterica subsp. enterica serovar Typhi; settings: for Activity: Salmonella enterica subsp. enterica serovar Typhi
Summary of the method: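 S. typhi kept on nutrient agar (beef extract, yeast extract, peptone, NaCl, agar; pH 7.2) at 28 ± 2 °C. Agar well diffusion with DMSO as control and tetracycline as reference. MIC taken as the lowest concentration giving prominent inhibition of bacterial growth after 24 h at 37 °C.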

Proteus vulgaris = assay: Antibacterial activity against Proteus vulgaris after 24 hrs by well diffusion assay; format: functional; summary of the method: as §1
Staphylococcus aureus = assay: Antibacterial activity against Staphylococcus aureus after 24 hrs by well diffusion assay; format: functional; summary of the method: as §1
Alternaria alternata = assay: Antifungal activity against Alternaria alternata after 3 days by well diffusion assay; format: functional; settings: for MIC: 72 h
Summary of the method: (§2)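 Fungi maintained on potato dextrose agar (potato 200 g/l, dextrose 20 g/l; pH 6.5) at room temperature (28 ± 2 °C). Well diffusion assay against DMSO control; MIC read as lowest concentration causing prominent inhibition of fungal growth after 3 days incubation at 37 °C.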

Curvularia lunata = assay: Antifungal activity against Curvularia lunata after 3 days by well diffusion assay; format: functional; settings: for MIC: 72 h; summary of the method: as §2
Macrophomina phaseolina = assay: Antifungal activity against Macrophomina phaseolina after 3 days by well diffusion assay; format: functional; settings: for MIC: 72 h; summary of the method: as §2
Rhizoctonia solani = assay: Antifungal activity against Rhizoctonia solani after 3 days by well diffusion assay; format: functional; settings: for MIC: 72 h; summary of the method: as §2

`CN(C)[C@@H]1C(O)=C(C(N)=O)C(=O)[C@@]2(O)C(O)=C3C(=O)c4c(O)cccc4[C@@](C)(O)[C@H]3C[C@@H]12` [TETRACYCLINE] gave an MIC (Proteus mirabilis) of 20 µg/mL (≈ 45 µM), an MIC [1] of 15 µg/mL (≈ 33.8 µM) and an MIC (Proteus vulgaris) of 35 µg/mL (≈ 78.8 µM). The MIC (Staphylococcus aureus) was 20 µg/mL (≈ 45 µM).
`CCn1c2ccc3cc2c2cc(ccc21)CSc1ccccc1NC(=O)COc1cccc(c1)OCC(=O)Nc1ccccc1SC3` was tested, and the Activity (Alternaria alternata) was “Dose-dependent effect”, the MIC (Alternaria alternata) was 25 µg/mL (≈ 37.9 µM) and the Activity (Proteus mirabilis) was “Dose-dependent effect”. For the same compound, the MIC (Proteus mirabilis) was 20 µg/mL (≈ 30.3 µM), the MIC [1] was 30 µg/mL (≈ 45.5 µM) and the Activity [1] was “Dose-dependent effect”. The Activity (Curvularia lunata) was “Dose-dependent effect”, the MIC (Curvularia lunata) was 35 µg/mL (≈ 53 µM) and the Activity (Proteus vulgaris) was “Dose-dependent effect”. For the same compound, the MIC (Proteus vulgaris) was 60 µg/mL (≈ 90.9 µM), the Activity (Macrophomina phaseolina) was “Dose-dependent effect” and the MIC (Macrophomina phaseolina) was 45 µg/mL (≈ 68.2 µM). For the same compound, the Activity (Rhizoctonia solani) was “Dose-dependent effect”, the MIC (Rhizoctonia solani) was 50 µg/mL (≈ 75.8 µM) and the Activity (Staphylococcus aureus) was “Dose-dependent effect”. The MIC (Staphylococcus aureus) was 40 µg/mL (≈ 60.6 µM).
With `CCn1c2ccc3cc2c2cc(ccc21)CSc1ccccc1NC(=O)c1cccc(n1)C(=O)Nc1ccccc1SC3` the Activity (Alternaria alternata) was “Dose-dependent effect”, the MIC (Alternaria alternata) was 15 µg/mL (≈ 25 µM) and the Activity (Proteus mirabilis) was “Dose-dependent effect”. The MIC (Proteus mirabilis) was 5 µg/mL (≈ 8.32 µM), the MIC [1] was 30 µg/mL (≈ 49.9 µM) and the Activity [1] was “Dose-dependent effect”. The Activity (Curvularia lunata) was “Dose-dependent effect”, the MIC (Curvularia lunata) was 15 µg/mL (≈ 25 µM) and the Activity (Proteus vulgaris) was “Dose-dependent effect”. The MIC (Proteus vulgaris) was 30 µg/mL (≈ 49.9 µM), the Activity (Macrophomina phaseolina) was “Dose-dependent effect” and the MIC (Macrophomina phaseolina) was 10 µg/mL (≈ 16.6 µM). For the same compound, the Activity (Rhizoctonia solani) was “Dose-dependent effect”, the MIC (Rhizoctonia solani) was 20 µg/mL (≈ 33.3 µM) and the Activity (Staphylococcus aureus) was “Dose-dependent effect”. For the same compound, the MIC (Staphylococcus aureus) was 10 µg/mL (≈ 16.6 µM).
In the case of `CCn1c2ccc3cc2c2cc(ccc21)CSc1ccccc1NC(=O)c1ccccc1-c1ccccc1C(=O)Nc1ccccc1SC3`, the Activity (Alternaria alternata) is reported as “Dose-dependent effect”, the MIC (Alternaria alternata) is reported as 25 µg/mL (≈ 37 µM) and the Activity (Proteus mirabilis) is reported as “Dose-dependent effect”. The MIC (Proteus mirabilis) was 40 µg/mL (≈ 59.2 µM), the MIC [1] was 60 µg/mL (≈ 88.8 µM) and the Activity [1] was “Dose-dependent effect”. For the same compound, the Activity (Curvularia lunata) was “Dose-dependent effect”, the MIC (Curvularia lunata) was 20 µg/mL (≈ 29.6 µM) and the Activity (Proteus vulgaris) was “Dose-dependent effect”. The MIC (Proteus vulgaris) was 40 µg/mL (≈ 59.2 µM), the Activity (Macrophomina phaseolina) was “Dose-dependent effect” and the MIC (Macrophomina phaseolina) was 15 µg/mL (≈ 22.2 µM). For the same compound, the Activity (Rhizoctonia solani) was “Dose-dependent effect”, the MIC (Rhizoctonia solani) was 20 µg/mL (≈ 29.6 µM) and the Activity (Staphylococcus aureus) was “Dose-dependent effect”. It also gave an MIC (Staphylococcus aureus) of 70 µg/mL (≈ 104 µM).
`COC(=O)Nc1nc2ccccc2[nH]1` [CARBENDAZIM] gave an MIC (Alternaria alternata) of 12 µg/mL (≈ 62.8 µM), an MIC (Curvularia lunata) of 15 µg/mL (≈ 78.5 µM) and an MIC (Macrophomina phaseolina) of 18 µg/mL (≈ 94.1 µM). For the same compound, the MIC (Rhizoctonia solani) was 25 µg/mL (≈ 131 µM).
`CCn1c2ccc3cc2c2cc(ccc21)CSc1ccccc1NC(=O)c1cccc(c1)C(=O)Nc1ccccc1SC3` was tested, and the Activity (Alternaria alternata) was “Dose-dependent effect”, the MIC (Alternaria alternata) was 15 µg/mL (≈ 25 µM) and the Activity (Proteus mirabilis) was “Dose-dependent effect”. The MIC (Proteus mirabilis) was 50 µg/mL (≈ 83.4 µM), the MIC [1] was 50 µg/mL (≈ 83.4 µM) and the Activity [1] was “Dose-dependent effect”. For the same compound, the Activity (Curvularia lunata) was “Dose-dependent effect”, the MIC (Curvularia lunata) was 20 µg/mL (≈ 33.3 µM) and the Activity (Proteus vulgaris) was “Dose-dependent effect”. The MIC (Proteus vulgaris) was 60 µg/mL (≈ 100 µM), the Activity (Macrophomina phaseolina) was “Dose-dependent effect” and the MIC (Macrophomina phaseolina) was 30 µg/mL (≈ 50 µM). For the same compound, the Activity (Rhizoctonia solani) was “Dose-dependent effect”, the MIC (Rhizoctonia solani) was 30 µg/mL (≈ 50 µM) and the Activity (Staphylococcus aureus) was “Dose-dependent effect”. It also gave an MIC (Staphylococcus aureus) of 20 µg/mL (≈ 33.3 µM).
In the case of `CCn1c2ccc3cc2c2cc(ccc21)CSc1ccccc1NC(=O)c1ccc(cc1)OCc1ccccc1COc1ccc(cc1)C(=O)Nc1ccccc1SC3`, the Activity (Alternaria alternata) is reported as “Dose-dependent effect”, the MIC (Alternaria alternata) is reported as 15 µg/mL (≈ 18.5 µM) and the Activity (Proteus mirabilis) is reported as “Dose-dependent effect”. For the same compound, the MIC (Proteus mirabilis) was 10 µg/mL (≈ 12.3 µM), the MIC [1] was 20 µg/mL (≈ 24.6 µM) and the Activity [1] was “Dose-dependent effect”. The Activity (Curvularia lunata) was “Dose-dependent effect”, the MIC (Curvularia lunata) was 20 µg/mL (≈ 24.6 µM) and the Activity (Proteus vulgaris) was “Dose-dependent effect”. The MIC (Proteus vulgaris) was 40 µg/mL (≈ 49.3 µM), the Activity (Macrophomina phaseolina) was “Dose-dependent effect” and the MIC (Macrophomina phaseolina) was 50 µg/mL (≈ 61.6 µM). The Activity (Rhizoctonia solani) was “Dose-dependent effect”, the MIC (Rhizoctonia solani) was 40 µg/mL (≈ 49.3 µM) and the Activity (Staphylococcus aureus) was “Dose-dependent effect”. The MIC (Staphylococcus aureus) was 30 µg/mL (≈ 36.9 µM).
For `CCn1c2ccc3cc2c2cc(ccc21)CSc1ccccc1NC(=O)COc1ccc2ccccc2c1-c1c(ccc2ccccc12)OCC(=O)Nc1ccccc1SC3`, the Activity (Alternaria alternata) was “Dose-dependent effect”, the MIC (Alternaria alternata) was 10 µg/mL (≈ 12 µM) and the Activity (Proteus mirabilis) was “Dose-dependent effect”. For the same compound, the MIC (Proteus mirabilis) was 5 µg/mL (≈ 5.98 µM), the MIC [1] was 10 µg/mL (≈ 12 µM) and the Activity [1] was “Dose-dependent effect”. For the same compound, the Activity (Curvularia lunata) was “Dose-dependent effect”, the MIC (Curvularia lunata) was 10 µg/mL (≈ 12 µM) and the Activity (Proteus vulgaris) was “Dose-dependent effect”. For the same compound, the MIC (Proteus vulgaris) was 5 µg/mL (≈ 5.98 µM), the Activity (Macrophomina phaseolina) was “Dose-dependent effect” and the MIC (Macrophomina phaseolina) was 15 µg/mL (≈ 17.9 µM). For the same compound, the Activity (Rhizoctonia solani) was “Dose-dependent effect”, the MIC (Rhizoctonia solani) was 20 µg/mL (≈ 23.9 µM) and the Activity (Staphylococcus aureus) was “Dose-dependent effect”. For the same compound, the MIC (Staphylococcus aureus) was 10 µg/mL (≈ 12 µM).
